Rpn11 block – blocks the human proteasome subunit Rpn11 | O00487 | human 26S proteasome, Ub4-pepOG fluorescence polarization; 20S core pre-blocked with epoxomicin | calls only at 20 µM | 0.59% of 360,000 active | AID 588493;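 active = inhibition at 20 µM, scaled to each plate's controls, above about 33%, limit read from the data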
IDE cell inh – cellular human IDE inhibition; P14735; HEK cells, FAbetaB cleavage, fluorescence polarization; inhibition, % at 5.59 µM; 0.41% of 320,000 active; AID 434962;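 active = percent inhibition above the average of all tested compounds plus 3 SD, set per screening campaign, cut at about 16% in these data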;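 also: IDE supplied by intact live HEK cells; FP after avidin binding of uncleaved biotin substrate so inhibition keeps polarization high; 0% = DMSO wells and 100% = 60 µM reference IDE inhibitor Ii1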
CSN inh – CSN deneddylation inhibition. 0.38% of 360,000 active. Purified CSN, SCF-Nedd8-OG deneddylation, fluorescence polarization. Q92905. inhibition, % at 12.5 µM. AID 651999;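 active = pattern-corrected inhibition above about 35%, with an unprinted fluorescence ratio check between 0.5 and 1.5, limit read from the data, passing the limit was not always enough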;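 also: 0% = enzyme with substrate and 100% = substrate without enzyme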
Target sequence (Q92905 whole entry, looked up, one chain of several): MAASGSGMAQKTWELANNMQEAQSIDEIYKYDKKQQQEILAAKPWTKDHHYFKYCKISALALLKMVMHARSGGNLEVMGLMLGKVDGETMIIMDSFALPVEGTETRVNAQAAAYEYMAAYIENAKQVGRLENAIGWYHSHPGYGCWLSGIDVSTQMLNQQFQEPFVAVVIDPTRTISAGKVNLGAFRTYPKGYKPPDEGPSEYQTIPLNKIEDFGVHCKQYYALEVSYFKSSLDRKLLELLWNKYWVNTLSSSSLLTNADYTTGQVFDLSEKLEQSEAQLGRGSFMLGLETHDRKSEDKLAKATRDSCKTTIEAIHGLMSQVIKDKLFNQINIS
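Schedule: reaction 90 min, room temperature / Assay system: HEK293T-derived human Csn5 enzyme / Input: Csn5 at 0.24 nM final / Measure: inhibition of Csn5 cleavage, % / Control set: substrate-only high control, full reaction low control / Technique: fluorescence polarization of the substrate / Buffer or medium: Tris/NaCl/DTT buffer, pH 7.5 / Reagent: SCFSkp2-Nedd8OG substrate at 10 nM final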
HNF4A DNA FP – change in binding of human HNF4 alpha to DNA; P41235; activity change, % at 10 µM; 0.3% of 360,000 active; HNF4a-FITC DNA binding, fluorescence polarization, 1 h; in the data active = activity change above about 30%, passing the limit was not always enough
TPT1 inhibitor – blocks Candida albicans tRNA 2'-phosphotransferase; recombinant caTPT1, FP RNA substrate dephosphorylation; inhibition, % at 5 µM; 0.81% of 300,000 active; AID 1962;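 active = inhibition above the mean of all tested compounds plus 3 SD, set per screening campaign, cut at about 24% in these data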;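 also: plate controls were DMSO alone for no effect and ferristatin control at 100 nM for full effect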
IDE act – boosts human insulin-degrading enzyme activity in HEK cells; P14735; 0.073% of 340,000 active; activation, % at 5.96 µM; FAbeta-B cleavage, fluorescence polarization; 0% vehicle, 100% cell-free pure enzyme wells; AID 493087;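 active = activation above the mean of all tested compounds plus 3 SD, set per screening campaign, cut at about 17% in these data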
caTPT1 confirm – confirmation of Candida albicans TPT1 inhibitors; shares compounds with TPT1 inhibitor; AID 2149; 74% of 2,400 active; inhibition, % at 5 µM; recombinant caTPT1, fluorescence polarization, RNase T1 coupled;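 active = inhibition above the primary screen limit, the mean inhibition of all tested compounds plus 3 SD, cut at about 25% in these data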
RNase T1 inh – counter-screen for TPT1 inhibitors: inhibitors of Aspergillus oryzae RNase T1; RNase T1 cleavage, fluorescence polarization, 1536-well; inhibition, % at 5 µM; AID 2153; 83% of 2,400 active; shares compounds with TPT1 inhibitor;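 active = inhibition above the solvent-only control well mean plus 3 SD, limit set per screening run, cut at about 23% in these data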;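 also: plate controls were DMSO wells with enzyme for no effect and wells without RNase T1 for full effect; inhibitors block cleavage so intact labeled substrate keeps polarization high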
Target sequence (P00651 whole entry, looked up): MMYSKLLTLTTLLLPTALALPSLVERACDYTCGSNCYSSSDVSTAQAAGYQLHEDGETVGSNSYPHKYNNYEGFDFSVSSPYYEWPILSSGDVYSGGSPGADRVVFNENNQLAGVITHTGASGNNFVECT
Rpn11 inh conf – Rpn11 inhibition confirmation, single concentration; AID 602318; purified human 26S proteasome, Ub4-pepOG fluorescence polarization; proteasome pretreated with epoxomicin; 29% of 1,900 active; shares compounds with Rpn11 block; inhibition, % at 20 µM
MMP-2 inh – MMP-2 (human) inhibition counter-screen; shares compounds with Rpn11 block; recombinant MMP-2, FRET peptide cleavage fluorescence; inhibition, % at 20 µM; 4% of 1,900 active; AID 602330;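 also: human MMP-2 activated beforehand with APMA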
Thrombin FP – thrombin (bovine) inhibition counter-screen; inhibition, % at 20 µM; bovine thrombin cleavage of Ub4-pepOG, fluorescence polarization; 13% of 1,900 active; shares compounds with Rpn11 block;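 active = mean inhibition at least 40% at 20 µM, or signal 3 deviations below plate average, so some actives read negative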;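 also: plate controls were thrombin with DMSO for no effect and buffer wells lacking thrombin for full effect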
Starred values were filed as active, the others as inactive; i = inactive; . = no result shown; + = active, no number. This is a sample that favours compounds with a hit; in the whole collection about 1.7% have one here. Rule as the data show it, unless noted: active = inhibition above about 40%; inactive = the rest.

SMILES | Rpn11 block | IDE cell inh | CSN inh | HNF4A DNA FP | TPT1 inhibitor | IDE act | caTPT1 confirm | RNase T1 inh | Rpn11 inh conf | MMP-2 inh | Thrombin FP
Cc1cc(C(=O)CSc2nc(N)cc(N)n2)c(C)n1CC1CCCO1 (configuration not stated) | i | 7 | -7 | -1 | . | 2 | . | . | . | . | .
COc1cc(/C=C2\SC(c3ccc(C)cc3)=NC2=O)cc(OC)c1O | + | 2 | 27 | 32 | 48* | -18 | 67* | 79* | 41* | 21 | 10
COc1ccc(/C=N/Nc2ccc([N+](=O)[O-])cc2)cc1Cn1cc([N+](=O)[O-])cn1 | + | 5 | 4 | 13 | 108* | 8 | 83* | 92* | -3 | -23 | -4
CCN1/C(=C\C=C2\C(=O)N(C)C(=S)N2C)Sc2ccccc21 | + | 0 | 9 | 32 | 47* | 2 | 60* | 73* | 3 | -15 | -3
Cc1sc2nc(CSc3nnc(Cc4cccs4)n3C3CCCCC3)[nH]c(=O)c2c1C | + | 1 | 15 | 30 | 38* | 5 | 66* | 74* | 102* | -7 | 59*
CCCC(C(=O)Nc1ccc(S(=O)(=O)N2CCCC2)cc1)c1ccccc1 (configuration not stated) | i | -3 | 1 | -1 | -2 | 1 | . | . | . | . | .
CCN(CC)c1ccc(/C=N/NC(=O)c2ccco2)c(O)c1 | + | 2 | 6 | 14 | 27* | -1 | 48* | 59* | 16 | -26 | 8
CC(/C=N/n1c(C2CCCCC2)n[nH]c1=S)=C\c1ccccc1 | i | -5 | 1 | -4 | -3 | -6 | . | . | . | . | .
O=C(Nc1ccccc1OC(=O)c1ccc(Cl)cc1)c1ccc(Cl)cc1 | i | 4 | 0 | 0 | 1 | 1 | . | . | . | . | .
CCN(CC)c1ccc(/C=N/N=C(c2ccccc2)c2ccccc2)c(O)c1 | + | -4 | -9 | 29 | 36* | 7 | 98* | 104* | 0 | -22 | -24
CCn1c(/C=C/N(C(C)=O)c2ccccc2)[n+](CC)c2ccc(Cl)cc21 | i | 11 | 1 | 1 | -3 | -2 | . | . | . | . | .
Nc1nonc1-n1nnc(C(=O)N/N=C/c2cc(Br)ccc2O)c1CNc1ccccc1 | i | 4 | 5 | 8 | 7 | 2 | . | . | . | . | .
Cn1c(=O)c2cc(S(=O)(=O)NC(C(=O)Nc3cccnc3)c3ccccc3)ccc2n(C)c1=O (configuration not stated) | i | 2 | 3 | 6 | -2 | 5 | . | . | . | . | .
CN(CC1CCCN(CCc2ccccc2F)C1)C(=O)c1cc2ccccc2o1 (configuration not stated) | i | . | 3 | 0 | . | . | . | . | . | . | .
Cn1cccc1C(=O)NC(=O)COC(=O)c1cc([N+](=O)[O-])ccc1Cl | i | -3 | -3 | 4 | 1 | 2 | . | . | . | . | .
O=C(Oc1ccccc1Cl)c1ccccc1P(=O)(O)O | i | 7 | -3 | 1 | 0 | 4 | . | . | . | . | .
O=C1/C(=C/c2ccc([N+](=O)[O-])cc2)C=C(c2ccccc2)N1c1ccccc1 | + | -4 | 11 | 25 | 35* | 3 | 12 | 23* | 8 | 17 | -2
COc1ccc(CCn2c(=N)c(C(=O)NC3CCCC3)cc3c(=O)n4ccccc4nc32)cc1OC | + | 1 | 13 | 24 | 28* | 4 | 45* | 57* | 34 | -27 | 24
CN(C)c1ccc(/C=C/c2nc3ccccc3s2)cc1 | + | 14 | 18 | 36* | 111* | -4 | 113* | 114* | 32 | -5 | 24
Cc1ccc(CSc2ccc(S(=O)(=O)N3CCCC3)cn2)cc1 | i | 7 | 0 | 3 | . | 3 | . | . | . | . | .
CC(C)c1ccc(N=C2NN=C(c3cccs3)CS2)cc1 | + | 4 | 13 | 27 | 40* | 5 | 42* | 50* | -1 | -1 | 3

Screening data deposited in PubChem by several laboratories.
